Each block holds one compound with its values, some of them ahead of it.
Key:
[1] = biological target: T1, Hepatocyte growth factor receptor (Homo sapiens, UniProt P08581); assay: Inhibition of purified recombinant c-Met after 60 mins by ELISA
BaF3 [2] = assay: Antiproliferative activity against mouse BAF3 cells expressing TPR-Met after 72 hrs in presence of IL-3; type: functional, cell-based; conditions: BaF3, 72 h
Method in brief: (§1)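 Cells were seeded and exposed next day to a range of compound concentrations for 72 h. Proliferation was read by sulforhodamine B or MTT assay, and IC50 derived.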

BaF3 [3] = assay: Antiproliferative activity against mouse BAF3 cells expressing TPR-Met after 72 hrs in absence of IL-3; type: functional, cell-based; conditions: BaF3, 72 h; method in brief: as §1
[4] = biological target: Hepatocyte growth factor receptor (Mus musculus) (UniProt P16056); assay: Inhibition of TPR-MET autophosphorylation in mouse BaF3 cells after 4 hrs by Western blotting; type: cell-based
Method in brief: (§2)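 Exponentially growing cells were treated with compound for 4 h at 37 °C and lysed in SDS sample buffer. Lysates were run on 10% SDS-PAGE and blotted to nitrocellulose. Blots were probed for phospho-c-Met and total c-Met, with GAPDH as loading control, and detected by ECL.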

NIH3T3 [5] = assay: Antiproliferative activity against mouse NIH/3T3 cells after 72 hrs; type: functional, cell-based; conditions: NIH3T3, 72 h; method in brief: as §1
[6] = biological target: Hepatocyte growth factor receptor (Mus musculus) (UniProt P16056); assay: Inhibition of TPR-MET autophosphorylation in mouse NIH3T3 cells after 4 hrs by Western blotting; type: cell-based; method in brief: as §2
NIH3T3 [7] = assay: Antiproliferative activity against mouse NIH/3T3 cells expressing TPR-Met after 72 hrs; type: functional, cell-based; conditions: NIH3T3, 72 h; method in brief: as §1
[8] = biological target: T1, Hepatocyte growth factor receptor; assay: Inhibition of purified recombinant c-Met at 10 uM after 60 mins by ELISA
[9] = AUC (0 to infinity) in mouse at 20 mg/kg, po; type: ADME, organism-based; design: dose 20 mg/kg, route oral, time infinity; conditions: plasma
Method in brief: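 Mice dosed orally at 20 mg/kg in DMSO/Tween 80/normal saline vehicle; plasma concentration-time profile used to derive AUC0-∞. Values are the average of three runs.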

[10] = Tmax in mouse at 20 mg/kg, po; type: ADME, organism-based; design: dose 20 mg/kg, route oral; conditions: in vivo
[11] = Half life in mouse at 2.5 mg/kg, iv; type: ADME, organism-based; design: dose 2.5 mg/kg, route intravenous; conditions: in vivo
Method in brief: (§3)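 Single iv dose to mice in DMSO/Tween 80/normal saline vehicle, reduced to 2.5 mg/kg because of poor solubility. Clearance and half-life were taken from plasma concentration-time data. Average of three runs.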

[12] = Oral bioavailability in mouse at 20 mg/kg; type: ADME, organism-based; conditions: in vivo
[13] = Cmax in mouse at 20 mg/kg, po; type: ADME, organism-based; design: dose 20 mg/kg, route oral; conditions: in vivo
Method in brief: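 Oral 20 mg/kg single dose to mice, vehicle DMSO/Tween 80/normal saline. Cmax was read from the plasma concentration-time profile. Average of three runs.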

[14] = Volume of distribution at steady state in mouse at 2.5 mg/kg, iv; type: ADME, organism-based; design: dose 2.5 mg/kg, route intravenous; conditions: in vivo, read-out: Vdss
[15] = Clearance in mouse at 2.5 mg/kg, iv; type: ADME, organism-based; design: dose 2.5 mg/kg, route intravenous; conditions: in vivo; method in brief: as §3
MDA-MB-231 = assay: Antiproliferative activity against human MDA-MB-231 cells after 72 hrs; conditions: MDA-MB-231, 72 h
SNU1 = assay: Antiproliferative activity against human SNU1 cells after 72 hrs; conditions: SNU1, 72 h
NCI-H1993 = assay: Antiproliferative activity against human NCI-H1993 cells after 72 hrs; conditions: NCI-H1993, 72 h
MKN-45 = assay: Antiproliferative activity against human MKN45 cells after 72 hrs; conditions: MKN-45, 72 h
SNU-5 = assay: Antiproliferative activity against human SNU5 cells after 72 hrs; conditions: SNU-5, 72 h
BXPC-3 = assay: Antiproliferative activity against human BxPC3 cells after 72 hrs; conditions: BXPC-3, 72 h
MCF7 = assay: Antiproliferative activity against human MCF7 cells after 72 hrs; conditions: MCF7, 72 h
NCI-H441 = assay: Antiproliferative activity against human NCI-H441 cells after 72 hrs; conditions: NCI-H441, 72 h
[16] = Volume of distribution at steady state in mouse at 10 mg/kg, iv; type: ADME, organism-based; design: dose 10 mg/kg, route intravenous; conditions: in vivo, read-out: Vdss
[17] = Clearance in mouse at 10 mg/kg, iv; type: ADME, organism-based; design: dose 10 mg/kg, route intravenous; conditions: in vivo
Method in brief: (§4)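 Single iv dose of 10 mg/kg to mice, vehicle DMSO/Tween 80/normal saline. Clearance and half-life were derived from plasma concentration-time data. Average of three runs.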

[18] = Half life in mouse at 10 mg/kg, iv; type: ADME, organism-based; design: dose 10 mg/kg, route intravenous; conditions: in vivo; method in brief: as §4

Chain of Hepatocyte growth factor receptor (Mus musculus) (P16056 whole entry): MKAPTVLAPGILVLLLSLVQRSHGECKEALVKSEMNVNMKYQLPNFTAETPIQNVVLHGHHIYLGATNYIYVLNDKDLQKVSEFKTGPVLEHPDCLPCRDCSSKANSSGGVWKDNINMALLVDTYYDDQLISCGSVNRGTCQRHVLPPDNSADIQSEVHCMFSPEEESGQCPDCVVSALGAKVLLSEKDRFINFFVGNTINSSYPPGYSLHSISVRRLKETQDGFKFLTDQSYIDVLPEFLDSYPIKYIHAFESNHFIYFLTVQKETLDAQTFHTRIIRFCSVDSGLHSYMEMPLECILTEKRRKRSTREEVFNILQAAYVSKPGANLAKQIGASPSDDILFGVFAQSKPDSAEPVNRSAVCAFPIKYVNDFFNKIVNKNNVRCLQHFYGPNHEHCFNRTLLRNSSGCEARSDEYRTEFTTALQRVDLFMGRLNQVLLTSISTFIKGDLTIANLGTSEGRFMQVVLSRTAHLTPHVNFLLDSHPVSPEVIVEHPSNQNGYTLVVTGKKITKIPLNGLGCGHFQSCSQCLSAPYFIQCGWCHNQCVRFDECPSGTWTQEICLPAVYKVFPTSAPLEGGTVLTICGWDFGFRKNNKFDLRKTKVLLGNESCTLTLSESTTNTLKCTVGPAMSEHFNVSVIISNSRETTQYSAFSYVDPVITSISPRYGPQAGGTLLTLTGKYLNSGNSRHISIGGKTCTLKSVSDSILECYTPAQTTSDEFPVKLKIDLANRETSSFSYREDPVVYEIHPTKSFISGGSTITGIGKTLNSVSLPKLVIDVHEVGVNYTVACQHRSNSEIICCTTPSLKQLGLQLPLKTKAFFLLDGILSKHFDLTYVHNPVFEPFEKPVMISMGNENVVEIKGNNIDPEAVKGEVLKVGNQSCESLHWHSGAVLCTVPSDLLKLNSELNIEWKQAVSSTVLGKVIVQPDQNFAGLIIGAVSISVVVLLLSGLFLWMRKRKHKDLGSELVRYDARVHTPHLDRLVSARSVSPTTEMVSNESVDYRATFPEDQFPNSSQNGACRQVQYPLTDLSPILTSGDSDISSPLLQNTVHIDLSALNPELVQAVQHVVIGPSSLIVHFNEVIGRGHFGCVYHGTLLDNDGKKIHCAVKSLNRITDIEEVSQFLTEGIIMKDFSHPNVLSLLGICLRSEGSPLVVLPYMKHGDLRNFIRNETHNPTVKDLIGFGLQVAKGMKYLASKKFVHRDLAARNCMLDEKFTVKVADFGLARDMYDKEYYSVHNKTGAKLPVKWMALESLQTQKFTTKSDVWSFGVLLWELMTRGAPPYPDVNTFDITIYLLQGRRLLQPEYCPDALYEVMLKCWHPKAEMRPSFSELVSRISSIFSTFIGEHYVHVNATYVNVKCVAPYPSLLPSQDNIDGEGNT
T1 sequence (P08581 whole entry): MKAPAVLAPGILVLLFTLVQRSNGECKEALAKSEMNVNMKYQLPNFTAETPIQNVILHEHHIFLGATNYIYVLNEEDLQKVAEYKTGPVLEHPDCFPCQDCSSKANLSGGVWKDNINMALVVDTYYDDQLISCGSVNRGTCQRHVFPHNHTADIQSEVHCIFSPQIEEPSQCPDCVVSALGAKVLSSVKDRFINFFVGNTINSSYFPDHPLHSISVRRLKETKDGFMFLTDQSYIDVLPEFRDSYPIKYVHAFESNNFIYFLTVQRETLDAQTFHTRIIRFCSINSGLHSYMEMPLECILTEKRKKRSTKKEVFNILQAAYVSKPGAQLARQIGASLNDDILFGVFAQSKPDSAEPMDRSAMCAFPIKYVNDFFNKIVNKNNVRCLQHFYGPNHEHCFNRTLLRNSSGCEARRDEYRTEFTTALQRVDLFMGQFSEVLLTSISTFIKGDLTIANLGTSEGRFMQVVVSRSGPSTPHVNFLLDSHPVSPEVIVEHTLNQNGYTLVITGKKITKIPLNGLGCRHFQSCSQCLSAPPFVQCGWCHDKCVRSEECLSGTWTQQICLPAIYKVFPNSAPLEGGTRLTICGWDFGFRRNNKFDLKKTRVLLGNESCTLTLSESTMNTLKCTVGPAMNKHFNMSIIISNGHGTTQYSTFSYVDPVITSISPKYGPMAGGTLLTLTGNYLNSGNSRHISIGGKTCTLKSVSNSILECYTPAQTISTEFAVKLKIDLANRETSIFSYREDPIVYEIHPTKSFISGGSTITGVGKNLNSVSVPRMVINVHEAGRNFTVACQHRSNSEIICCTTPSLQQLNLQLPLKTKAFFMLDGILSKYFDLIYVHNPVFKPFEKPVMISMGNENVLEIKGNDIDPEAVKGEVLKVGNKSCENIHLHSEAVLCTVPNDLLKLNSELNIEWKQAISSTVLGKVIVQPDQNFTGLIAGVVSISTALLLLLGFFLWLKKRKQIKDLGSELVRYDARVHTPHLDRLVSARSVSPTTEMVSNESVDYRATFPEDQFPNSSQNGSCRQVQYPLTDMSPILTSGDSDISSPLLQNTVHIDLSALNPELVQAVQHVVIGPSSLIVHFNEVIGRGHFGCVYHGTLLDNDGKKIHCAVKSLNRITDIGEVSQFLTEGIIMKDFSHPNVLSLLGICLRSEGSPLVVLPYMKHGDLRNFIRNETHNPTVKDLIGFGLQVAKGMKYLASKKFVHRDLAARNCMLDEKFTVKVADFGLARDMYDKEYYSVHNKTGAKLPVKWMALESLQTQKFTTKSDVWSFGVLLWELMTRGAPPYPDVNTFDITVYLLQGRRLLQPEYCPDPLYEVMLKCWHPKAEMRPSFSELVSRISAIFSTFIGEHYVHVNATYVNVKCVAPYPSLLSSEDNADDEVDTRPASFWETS

IC50 [1]: 140 nM
SMILES: CN1CCN(c2cnc3cccc(OCc4cccc([N+](=O)[O-])c4)c3c2)CC1

IC50 [1]: 5800 nM
SMILES: CN1CCN(c2cnc3cccc(-c4ccc5ccccc5c4)c3c2)CC1

IC50 [1]: 110 nM
SMILES: CC(=O)N1CCN(c2cnc3cccc(NCc4cccc([N+](=O)[O-])c4)c3c2)CC1

IC50 [1]: 1.01 nM
IC50 (BaF3 [2]): 10100 nM
IC50 (BaF3 [3]): 370 nM
inhibition [4]: Dose-dependent effect
inhibition [6]: Dose-dependent effect
SMILES: CCN1CCN(c2cnc3cc(C(F)(F)F)cc(NCc4cccc([N+](=O)[O-])c4)c3c2)CC1
IC50 (NIH3T3 [5]): 13200 nM
IC50 (NIH3T3 [7]): 2600 nM

inhibition [8]: 29.9%
SMILES: CN1CCN(c2cnc3cccc(-c4ccc(F)cc4)c3c2)CC1

IC50 [1]: 10.6 nM
SMILES: CC(C)(C)OC(=O)N1CCN(c2cnc3cc(C(F)(F)F)cc(NCc4cccc([N+](=O)[O-])c4)c3c2)CC1

IC50 [1]: 0.84 nM
IC50 (BaF3 [2]): ≥ 50000 nM
IC50 (BaF3 [3]): 500 nM
inhibition [4]: Dose-dependent effect
inhibition [6]: Dose-dependent effect
SMILES: O=[N+]([O-])c1cccc(CNc2cc(C(F)(F)F)cc3ncc(N4CCN(S(=O)(=O)C5CC5)CC4)cc23)c1
IC50 (NIH3T3 [5]): ≥ 50000 nM
IC50 (NIH3T3 [7]): 1400 nM

IC50 [1]: 0.72 nM
IC50 (BaF3 [2]): ≥ 50000 nM
IC50 (BaF3 [3]): 4200 nM
inhibition [4]: Dose-dependent effect
inhibition [6]: Dose-dependent effect
SMILES: O=[N+]([O-])c1cccc(CNc2cc(C(F)(F)F)cc3ncc(N4CCOCC4)cc23)c1
IC50 (NIH3T3 [5]): ≥ 50000 nM
IC50 (NIH3T3 [7]): 4000 nM

IC50 [1]: 0.82 nM
IC50 (BaF3 [2]): ≥ 50000 nM
IC50 (BaF3 [3]): 8800 nM
AUC(0-inf) [9]: 366 ng·h/mL
Tmax [10]: 1.33 h
half-life [11]: 0.97 h
inhibition [4]: Dose-dependent effect
bioavailability [12]: 3.7%
Cmax [13]: 59.3 ng/mL
Vd [14]: 1.72 L/kg
inhibition [6]: Dose-dependent effect
clearance [15]: 43.3 mL/min/kg
SMILES: CS(=O)(=O)N1CCN(c2cnc3cc(C(F)(F)F)cc(NCc4cccc([N+](=O)[O-])c4)c3c2)CC1
IC50 (NIH3T3 [5]): ≥ 50000 nM
IC50 (NIH3T3 [7]): 2200 nM

inhibition [8]: 12.4%
SMILES: CN1CCN(c2cnc3cccc(NC(=S)Nc4cccc([N+](=O)[O-])c4)c3c2)CC1

IC50 [1]: 99 nM
SMILES: CN1CCN(c2cnc3cc(C(F)(F)F)cc(NS(=O)(=O)c4cccc([N+](=O)[O-])c4)c3c2)CC1

IC50 [1]: 450 nM
SMILES: CN1CCN(c2cnc3cc(C(F)(F)F)cc(NCc4cccc(F)c4)c3c2)CC1

inhibition [8]: 7.3%
SMILES: CN1CCN(c2cnc3cccc(OC(=O)c4cccc([N+](=O)[O-])c4)c3c2)CC1

SMILES: CN1CCN(c2cnc3cccc(-c4ccco4)c3c2)CC1
IC50 [1]: 12700 nM

IC50 [1]: 5.6 nM
SMILES: CCN1CCN(c2cnc3cc(C(F)(F)F)cc(NCc4cccc(C#N)c4)c3c2)CC1

inhibition [8]: 25.2%
SMILES: CN1CCN(c2cnc3cccc(NC(=O)Nc4cccc([N+](=O)[O-])c4)c3c2)CC1

IC50 [1]: 1200 nM
SMILES: CN1CCN(c2cnc3cccc(OS(=O)(=O)c4cccc([N+](=O)[O-])c4)c3c2)CC1

inhibition [8]: 30.7%
SMILES: CN1CCN(c2cnc3cccc(-c4cccc(O)c4)c3c2)CC1

IC50 [1]: 5300 nM
SMILES: CN1CCN(c2cnc3cccc(NC(=O)c4cccn(-c5ccc(F)cc5)c4=O)c3c2)CC1

IC50 [1]: 2.7 nM
SMILES: CN1CCN(c2cnc3cc(C(F)(F)F)cc(OCc4cccc([N+](=O)[O-])c4)c3c2)CC1

IC50 [1]: 3.4 nM
SMILES: O=[N+]([O-])c1cccc(CNc2cc(C(F)(F)F)cc3ncc(N4CCCCC4)cc23)c1

SMILES: CN1CCN(c2cnc3cccc(-c4cccs4)c3c2)CC1
IC50 [1]: 14300 nM

IC50 [1]: 12300 nM
SMILES: CN1CCN(c2cnc3cccc(OCc4cccc(C#N)c4)c3c2)CC1

inhibition [8]: 46.6%
SMILES: CCN1CCN(c2cnc3cc(NCc4cccc([N+](=O)[O-])c4)cc(C(F)(F)F)c3c2)CC1

IC50 [1]: 43 nM
SMILES: COC(=O)N1CCN(c2cnc3cc(C(F)(F)F)cc(NCc4cccc([N+](=O)[O-])c4)c3c2)CC1

inhibition [8]: 8.9%
SMILES: CN1CCN(c2cnc3cc(NCc4cccc([N+](=O)[O-])c4)cc(C(F)(F)F)c3c2)CC1

IC50 [1]: 2560 nM
SMILES: CC(=O)N1CCN(c2cnc3cccc(NS(=O)(=O)c4cccc([N+](=O)[O-])c4)c3c2)CC1

IC50 [1]: 10000 nM
SMILES: CCN1CCN(c2cnc3cc(C(F)(F)F)cc(NCc4ccc(F)cc4)c3c2)CC1

inhibition [8]: 13.9%
SMILES: CC(=O)N1CCN(c2cnc3cccc(NC(=S)Nc4cccc([N+](=O)[O-])c4)c3c2)CC1

IC50 [1]: 166 nM
SMILES: CN1CCN(c2cnc3cccc(NCc4cccc([N+](=O)[O-])c4)c3c2)CC1

IC50 [1]: 22400 nM
SMILES: CC(=O)N1CCN(c2cnc3cccc(NC(=O)Nc4cccc([N+](=O)[O-])c4)c3c2)CC1

IC50 [1]: 14 nM
IC50 (BaF3 [2]): 6400 nM
IC50 (BaF3 [3]): 530 nM
IC50 (MDA-MB-231): 11000 nM
IC50 (SNU1): 7000 nM
IC50 (NCI-H1993): 7300 nM
IC50 (MKN-45): 1300 nM
IC50 (SNU-5): 800 nM
IC50 (BXPC-3): 16000 nM
IC50 (MCF7): 6200 nM
IC50 (NCI-H441): 13000 nM
SMILES: Cc1[nH]c(/C=C2\C(=O)Nc3ccc(S(=O)(=O)N(C)c4cccc(Cl)c4)cc32)c(C)c1C(=O)N1CCN(C)CC1
IC50 (NIH3T3 [5]): ≥ 50000 nM
IC50 (NIH3T3 [7]): 6500 nM

IC50 [1]: 160 nM
SMILES: CN1CCN(c2cnc3cc(C(F)(F)F)cc(NCc4cccnc4)c3c2)CC1

IC50 [1]: 2.2 nM
SMILES: O=[N+]([O-])c1cccc(CNc2cc(C(F)(F)F)cc3ncc(N4CCNCC4)cc23)c1

IC50 [1]: 4.4 nM
SMILES: O=C(O)CN1CCN(c2cnc3cc(C(F)(F)F)cc(NCc4cccc([N+](=O)[O-])c4)c3c2)CC1

IC50 [1]: 2300 nM
SMILES: CN1CCN(c2cnc3cccc(-c4cccc([N+](=O)[O-])c4)c3c2)CC1

IC50 [1]: 3440 nM
SMILES: CN1CCN(c2cnc3cccc(NS(=O)(=O)c4cccc([N+](=O)[O-])c4)c3c2)CC1

inhibition [8]: 25.8%
SMILES: CN1CCN(c2cnc3cccc(OCc4cccc(F)c4)c3c2)CC1

IC50 [1]: 0.77 nM
IC50 (BaF3 [2]): 14100 nM
IC50 (BaF3 [3]): 1400 nM
AUC(0-inf) [9]: 700 ng·h/mL
Vd [16]: 1.36 L/kg
Tmax [10]: 0.5 h
clearance [17]: 40.5 mL/min/kg
inhibition [4]: Dose-dependent effect
bioavailability [12]: 8.2%
Cmax [13]: 279 ng/mL
inhibition [6]: Dose-dependent effect
half-life [18]: 1.13 h
SMILES: CCOC(=O)CN1CCN(c2cnc3cc(C(F)(F)F)cc(NCc4cccc([N+](=O)[O-])c4)c3c2)CC1
IC50 (NIH3T3 [5]): ≥ 50000 nM
IC50 (NIH3T3 [7]): 5900 nM

inhibition [8]: 12.6%
SMILES: CN1CCN(c2cnc3cccc(OC(=O)c4cccn(-c5ccc(F)cc5)c4=O)c3c2)CC1

IC50 [1]: 230 nM
SMILES: CCN1CCN(c2cnc3cc(C(F)(F)F)cc(NCc4cccc(O)c4)c3c2)CC1

Source: ChEMBL document CHEMBL1765011, “Synthesis and c-Met kinase inhibition of 3,5-disubstituted and 3,5,7-trisubstituted quinolines: identification of 3-(4-acetylpiperazin-1-yl)-5-(3-nitrobenzylamino)-7- (trifluoromethyl)quinoline as a novel anticancer agent” (J Med Chem, 2011)
